Reference: ChEMBL document CHEMBL1177711, “Novel quinolizidinyl derivatives as antiarrhythmic agents: 2. Further investigation” (J Med Chem, 2010)

What was measured:
Aorta [1] = experiment: Vasorelaxant activity in potassium depolarized guinea pig aortic strip assessed as inhibition of calcium-induced contraction at 100 uM; type: functional; details: Cavia porcellus
[2] = Negative inotropic activity against potassium-induced contraction in guinea pig left atrium assessed as decrease in developed tension; type: functional, tissue-based; details: Cavia porcellus, Cardiac atrium
[3] = Antiarrhythmic activity in sinusoidal alternating current-induced guinea pig left atrium assessed as increase in current strength at which extra beats occur at 50 uM measured every 30 mins; type: functional, Cavia porcellus, Cardiac atrium
Outline: (§1)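 Isolated guinea pig left atria, electrically driven at 1 Hz, were exposed to sinusoidal alternating current to induce arrhythmia. The read-out was the rise in the ac-arrhythmia threshold over concentrations up to 100 μM.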

[4] = Negative inotropic activity against potassium-induced contraction in guinea pig left atrium assessed as decrease in developed tension at 0.1 uM relative to control; type: functional, Cavia porcellus, Cardiac atrium; set-up: scale not given: the % may be the effect or the level left
[5] = Negative chronotropic activity against potassium-induced contraction in guinea pig left atrium assessed as decrease atrial rate; type: functional, tissue-based; details: Cavia porcellus, Cardiac atrium
[6] = Negative inotropic activity against potassium-induced contraction in guinea pig left atrium assessed as decrease in developed tension at 10 uM relative to control; type: functional, Cavia porcellus, Cardiac atrium; set-up: scale not given: the % may be the effect or the level left
[7] = Cardioprotective effect in Langendorff perfused guinea pig spontaneously beating […] assessed as atrioventicular conduction time at 1 uM (RVb = 50 to 55 +/- 1 to 4 ms); type: functional; details: Cavia porcellus
Outline: (§2)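 Whole guinea pig hearts were Langendorff-perfused and their ECG recorded at graded concentrations. Intervals read were PR (atrioventricular conduction time), QT (ventricular action potential duration) and QRS (intraventricular conduction time).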

[8] = Cardioprotective effect in Langendorff perfused guinea pig spontaneously beating […] assessed as intraventicular conduction time at 10 uM (RVb = 19 to 24 +/- 1 to 2 ms); type: functional; details: Cavia porcellus; outline: as §2
[9] = Cardioprotective effect in Langendorff perfused guinea pig spontaneously beating […] assessed as intraventicular conduction time at 1 uM (RVb = 19 to 24 +/- 1 to 2 ms); type: functional; details: Cavia porcellus; outline: as §2
[10] = Cardioprotective effect in Langendorff perfused guinea pig spontaneously beating […] assessed as intraventicular conduction time at 0.1 uM (RVb = 19 to 24 +/- 1 to 2 ms); type: functional; details: Cavia porcellus; outline: as §2
[11] = Cardioprotective effect in Langendorff perfused guinea pig spontaneously beating […] assessed as intraventicular conduction time at 0.01 uM (RVb = 19 to 24 +/- 1 to 2 ms); type: functional; details: Cavia porcellus; outline: as §2
[12] = Cardioprotective effect in Langendorff perfused guinea pig spontaneously beating […] assessed as intraventicular conduction time at 0.001 uM (RVb = 19 to 24 +/- 1 to 2 ms); type: functional; details: Cavia porcellus; outline: as §2
[13] = Cardioprotective effect in Langendorff perfused guinea pig spontaneously beating […] assessed as atrioventicular conduction time at 10 uM (RVb = 50 to 55 +/- 1 to 4 ms); type: functional; details: Cavia porcellus; outline: as §2
[14] = Cardioprotective effect in Langendorff perfused guinea pig spontaneously beating […] assessed as atrioventicular conduction time at 0.1 uM (RVb = 50 to 55 +/- 1 to 4 ms); type: functional; details: Cavia porcellus; outline: as §2
[15] = Cardioprotective effect in Langendorff perfused guinea pig spontaneously beating […] assessed as atrioventicular conduction time at 0.01 uM (RVb = 50 to 55 +/- 1 to 4 ms); type: functional; details: Cavia porcellus; outline: as §2
[16] = Cardioprotective effect in Langendorff perfused guinea pig spontaneously beating […] assessed as atrioventicular conduction time at 0.001 uM (RVb = 50 to 55 +/- 1 to 4 ms); type: functional; details: Cavia porcellus; outline: as §2
Aorta [17] = experiment: Vasorelaxant activity in potassium depolarized guinea pig aortic strip assessed as inhibition of calcium-induced contraction at 50 uM; type: functional; details: Cavia porcellus
[18] = Negative chronotropic activity against potassium-induced contraction in guinea pig left atrium assessed as decrease atrial rate at 100 uM relative to control; type: functional, Cavia porcellus, Cardiac atrium; set-up: scale not given: the % may be the effect or the level left
[19] = Antiarrhythmic activity in sinusoidal alternating current-induced guinea pig left atrium assessed as increase in current strength at which extra beats occur measured every 30 mins; type: functional, tissue-based; details: Cavia porcellus, Cardiac atrium, 0.5 h; outline: as §1
[20] = Cardioprotective effect in Langendorff perfused guinea pig spontaneously beating […] assessed as duration of ventricular action potential at 10 uM (RVb = 140 to 161 +/- 2 to 8 ms); type: functional, Cavia porcellus, Cardiac ventricle; outline: as §2
[21] = Cardioprotective effect in Langendorff perfused guinea pig spontaneously beating […] assessed as duration of ventricular action potential at 1 uM (RVb = 140 to 161 +/- 2 to 8 ms); type: functional, Cavia porcellus, Cardiac ventricle; outline: as §2
[22] = Cardioprotective effect in Langendorff perfused guinea pig spontaneously beating […] assessed as duration of ventricular action potential at 0.1 uM (RVb = 140 to 161 +/- 2 to 8 ms); type: functional, Cavia porcellus, Cardiac ventricle; outline: as §2
[23] = Cardioprotective effect in Langendorff perfused guinea pig spontaneously beating […] assessed as duration of ventricular action potential at 0.01 uM (RVb = 140 to 161 +/- 2 to 8 ms); type: functional, Cavia porcellus, Cardiac ventricle; outline: as §2
[24] = Cardioprotective effect in Langendorff perfused guinea pig spontaneously beating […] assessed as duration of ventricular action potential at 0.001 uM (RVb = 140 to 161 +/- 2 to 8 ms); type: functional, Cavia porcellus, Cardiac ventricle; outline: as §2
Heart [25] = experiment: Cardioprotective effect in Langendorff perfused guinea pig spontaneously beating […] assessed as heart rat at 0.001 uM (RVb = 175 to 190 +/- 5 to 11 bpm); type: functional, Cavia porcellus
Heart [26] = experiment: Cardioprotective effect in Langendorff perfused guinea pig spontaneously beating […] assessed as heart rat at 0.01 uM (RVb = 175 to 190 +/- 5 to 11 bpm); type: functional, Cavia porcellus
Heart [27] = experiment: Cardioprotective effect in Langendorff perfused guinea pig spontaneously beating […] assessed as heart rat at 0.1 uM (RVb = 175 to 190 +/- 5 to 11 bpm); type: functional, Cavia porcellus
Heart [28] = experiment: Cardioprotective effect in Langendorff perfused guinea pig spontaneously beating […] assessed as heart rat at 1 uM (RVb = 175 to 190 +/- 5 to 11 bpm); type: functional, Cavia porcellus
Heart [29] = experiment: Cardioprotective effect in Langendorff perfused guinea pig spontaneously beating […] assessed as heart rat at 10 uM (RVb = 175 to 190 +/- 5 to 11 bpm); type: functional, Cavia porcellus
[30] = Negative chronotropic activity against potassium-induced contraction in guinea pig left atrium assessed as decrease atrial rate at 0.5 uM relative to control; type: functional, Cavia porcellus, Cardiac atrium; set-up: scale not given: the % may be the effect or the level left
[31] = Negative chronotropic activity against potassium-induced contraction in guinea pig left atrium assessed as decrease atrial rate at 50 uM relative to control; type: functional, Cavia porcellus, Cardiac atrium; set-up: scale not given: the % may be the effect or the level left
[32] = Antiarrhythmic activity in sinusoidal alternating current-induced guinea pig left atrium assessed as increase in current strength at which extra beats occur at 10 uM measured every 30 mins; type: functional, Cavia porcellus, Cardiac atrium; outline: as §1
[33] = Negative chronotropic activity against potassium-induced contraction in guinea pig left atrium assessed as decrease atrial rate at 10 uM relative to control; type: functional, Cavia porcellus, Cardiac atrium; set-up: scale not given: the % may be the effect or the level left
[34] = Negative inotropic activity against potassium-induced contraction in guinea pig left atrium assessed as decrease in developed tension at 50 uM relative to control; type: functional, Cavia porcellus, Cardiac atrium; set-up: scale not given: the % may be the effect or the level left

Cc1cccc(C)c1OC[C@@H]1CCCN2CCCC[C@H]12
inhibition at 100 µM (Aorta [1]): 26%

Cc1cc(C)c(NC(=O)C[C@@H]2CCCN3CCCC[C@H]23)c(C)c1
inhibition at 100 µM (Aorta [1]): 2%
EC50 [2]: 10 nM
Activity [3]: 49%
Activity [4]: 54%

COc1ccc2c(c1)nc(-c1ccccc1)c(=O)n2C[C@H]1CCCN2CCCC[C@@H]12
inhibition at 100 µM (Aorta [1]): 11%
EC50 [5]: 15300 nM
EC50 [2]: 31 nM
Activity [6]: 85%
Activity [3]: 30%

CCCCc1oc2ccccc2c1C(=O)c1cc(I)c(OCCN(CC)CC)c(I)c1
AV conduction time [7]: 56 ms
intraventricular conduction time [8]: 24 ms
intraventricular conduction time [9]: 22 ms
intraventricular conduction time [10]: 21 ms
intraventricular conduction time [11]: 20 ms
intraventricular conduction time [12]: 20 ms
AV conduction time [13]: 58 ms
AV conduction time [14]: 55 ms
AV conduction time [15]: 55 ms
AV conduction time [16]: 54 ms

CCN(CC)CCNC(=O)c1ccc(N)cc1 [PROCAINAMIDE]
inhibition at 100 µM (Aorta [1]): 2%

C=C[C@H]1CN2CC[C@H]1C[C@@H]2[C@@H](O)c1ccnc2ccc(OC)cc12 [QUINIDINE]
inhibition at 50 µM (Aorta [17]): 30%
AV conduction time [7]: 60 ms
intraventricular conduction time [8]: 39 ms
intraventricular conduction time [9]: 35 ms
intraventricular conduction time [10]: 31 ms
intraventricular conduction time [11]: 27 ms
intraventricular conduction time [12]: 25 ms
AV conduction time [13]: 70 ms
AV conduction time [14]: 57 ms
AV conduction time [15]: 54 ms
AV conduction time [16]: 53 ms

Cc1cc(C(=O)c2ccccc2)ccc1NC(=O)C[C@@H]1CCCN2CCCC[C@H]12
EC50 [5]: 6140 nM
EC50 [2]: 44 nM
Activity [18]: 59%
Activity [6]: 79%
EC50 [19]: 150 nM
Activity [3]: 64%
Activity [20]: 170 ms
Activity [21]: 162 ms
AV conduction time [7]: 56 ms
Activity [22]: 155 ms
Activity [23]: 154 ms
Activity [24]: 158 ms
intraventricular conduction time [8]: 25 ms
intraventricular conduction time [9]: 22 ms
intraventricular conduction time [10]: 23 ms
intraventricular conduction time [11]: 20 ms
intraventricular conduction time [12]: 23 ms
AV conduction time [13]: 57 ms
AV conduction time [14]: 53 ms
AV conduction time [15]: 54 ms
AV conduction time [16]: 54 ms
Activity (Heart [25]): 177 bpm
Activity (Heart [26]): 171 bpm
Activity (Heart [27]): 158 bpm
Activity (Heart [28]): 145 bpm
Activity (Heart [29]): 137 bpm

CC(=O)Nc1ccc(C(=O)NC[C@@H]2CCCN3CCCC[C@H]23)cc1
Activity [30]: 14%
EC50 [2]: 56 nM

CCN(CC)CC(=O)Nc1c(C)cccc1C [LIDOCAINE]
inhibition at 50 µM (Aorta [17]): 14%

Cc1cc(C)c(NCC[C@@H]2CCCN3CCCC[C@H]23)c(C)c1
inhibition at 100 µM (Aorta [1]): 37%
EC50 [2]: 34 nM
Activity [31]: 44%
Activity [6]: 89%
EC50 [19]: 8150 nM
Activity [32]: 63%

O=C(C[C@@H]1CCCN2CCCC[C@H]12)Nc1c(Cl)cccc1Cl
inhibition at 100 µM (Aorta [1]): 6%
EC50 [2]: 100 nM
Activity [31]: 15%
Activity [3]: 32%

Cc1cccc(C)c1NCCSC[C@@H]1CCCN2CCCC[C@H]12
inhibition at 100 µM (Aorta [1]): 34%
EC50 [5]: 8420 nM
Activity [33]: 62%
Activity [6]: 37%
EC50 [19]: 310 nM
Activity [32]: 129%
Activity [20]: 175 ms
Activity [21]: 170 ms
AV conduction time [7]: 57 ms
Activity [22]: 168 ms
Activity [23]: 162 ms
Activity [24]: 160 ms
intraventricular conduction time [8]: 26 ms
intraventricular conduction time [9]: 25 ms
intraventricular conduction time [10]: 24 ms
intraventricular conduction time [11]: 23 ms
intraventricular conduction time [12]: 23 ms
AV conduction time [13]: 60 ms
AV conduction time [14]: 55 ms
AV conduction time [15]: 55 ms
AV conduction time [16]: 55 ms
Activity (Heart [25]): 186 bpm
Activity (Heart [26]): 185 bpm
Activity (Heart [27]): 179 bpm
Activity (Heart [28]): 158 bpm
Activity (Heart [29]): 142 bpm

Cc1cc(C(=O)c2ccccc2)cc(C)c1NC(=O)C[C@@H]1CCCN2CCCC[C@H]12
Activity [30]: 70%

COc1cc(N)c(Cl)cc1C(=O)NC[C@@H]1CCCN2CCCC[C@H]12
inhibition at 100 µM (Aorta [1]): 6%
EC50 [2]: 350 nM
Activity [31]: 22%
Activity [34]: 95%
EC50 [19]: 6730 nM
Activity [3]: 113%
